The values that follow come from ChEMBL document CHEMBL1143480, “Bicyclic heteroarylpiperazines as selective brain penetrant 5-HT6 receptor antagonists” (Bioorg Med Chem Lett, 2005).

The target of assay [1] is T1, 5-hydroxytryptamine receptor 6 (Homo sapiens, UniProt P50406). Put plainly: Displacement of [3H]LSD from human 5-hydroxytryptamine 6 receptor expressed in HeLa cells. The assay is classed as cell-based. In short, it runs like this:
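Human cloned 5-HT6 receptor expressed in HeLa cells. Binding measured by [3H]LSD displacement and reported as pKi. Each value is the mean of at least three experiments, each within 0.3 of the mean.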
(In general: In a radioligand displacement assay an active substance lowers the binding of a labelled ligand.)

Assay [2] addresses 5-hydroxytryptamine receptor 6 (Rattus norvegicus) (UniProt P31388). Put plainly: (§1) In vivo binding assay against rat 5-hydroxytryptamine 6 receptor using [125I]-SB-258,585. The assay is classed as organism-based. In short, it runs like this: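 Ex vivo assay: rats were dosed orally with vehicle or antagonist and killed after a 4 h pretreatment. Striatum was removed and homogenised, and a binding assay with the selective 5-HT6 radioligand was run on the tissue. ED50 was expressed as mg/kg po.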

Assay [3] shares this target. The assay is described as §1. The assay is classed as functional, organism-based. In short, it runs like this: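 Ex vivo assay. Rats were given vehicle or antagonist orally with a 4 h pretreatment, then killed. Striatum was removed and homogenised, and a binding assay with a selective 5-HT6 radioligand was run on the tissue. Potency is expressed as oral ED50 (mg/kg).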

The target in assay [4] is T1, 5-hydroxytryptamine receptor 6. Particulars: HeLa.
The target of assay [5] is 5-hydroxytryptamine receptor 6 (Rattus norvegicus, UniProt P31388). Description: Binding affinity against 5-hydroxytryptamine 6 receptor of rat striatum. The assay is classed as tissue-based.
Sequence of 5-hydroxytryptamine receptor 6 (Rattus norvegicus, UniProt P31388) (P31388 whole entry): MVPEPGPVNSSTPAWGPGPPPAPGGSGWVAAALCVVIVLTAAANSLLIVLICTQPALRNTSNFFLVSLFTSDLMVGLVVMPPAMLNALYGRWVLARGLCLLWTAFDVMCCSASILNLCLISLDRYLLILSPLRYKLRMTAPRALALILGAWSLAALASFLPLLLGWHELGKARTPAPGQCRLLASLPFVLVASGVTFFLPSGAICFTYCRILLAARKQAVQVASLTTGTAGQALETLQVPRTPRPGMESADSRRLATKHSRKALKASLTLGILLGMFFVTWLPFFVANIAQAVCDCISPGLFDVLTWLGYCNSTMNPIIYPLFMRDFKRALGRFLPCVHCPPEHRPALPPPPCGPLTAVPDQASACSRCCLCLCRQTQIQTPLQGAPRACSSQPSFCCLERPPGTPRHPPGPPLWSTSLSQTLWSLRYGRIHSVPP
Assay [6] has as its target T1, 5-hydroxytryptamine receptor 6. Put plainly: Binding affinity against 5-hydroxytryptamine 6 receptor of human caudate.

Sequence of 5-hydroxytryptamine receptor 6 (Rattus norvegicus) (P31388 whole entry): as above
T1 sequence (P50406 whole entry): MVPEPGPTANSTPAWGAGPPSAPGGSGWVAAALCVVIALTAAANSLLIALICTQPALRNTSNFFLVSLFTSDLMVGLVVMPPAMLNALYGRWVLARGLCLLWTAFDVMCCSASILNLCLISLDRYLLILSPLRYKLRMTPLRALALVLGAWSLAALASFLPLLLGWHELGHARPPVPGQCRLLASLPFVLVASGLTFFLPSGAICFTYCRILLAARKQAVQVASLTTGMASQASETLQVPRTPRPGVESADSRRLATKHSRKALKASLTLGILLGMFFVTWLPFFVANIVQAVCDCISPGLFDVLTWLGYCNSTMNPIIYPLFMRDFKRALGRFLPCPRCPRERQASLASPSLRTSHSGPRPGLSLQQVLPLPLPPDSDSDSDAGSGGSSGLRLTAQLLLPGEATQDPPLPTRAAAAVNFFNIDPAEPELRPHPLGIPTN

With `O=S(=O)(c1ccccc1)c1coc2c(N3CCNCC3)cccc12`, the inhibition constant Ki (as a rule, the equilibrium dissociation constant of an inhibitor or competing ligand from its target) in assay [1] is 1.26 nM. The same measure, in the same setting: the value for `O=S(=O)(c1ccc2ccccc2c1)n1ccc2c(N3CCNCC3)c(Cl)ccc21` was 25.1 nM; that for `O=S(=O)(c1ccccn1)n1ccc2c(N3CCNCC3)c(Cl)ccc21` was 0.501 nM. Still for that read-out and setting: the value for `O=S(=O)(c1ccccn1)n1ccc2c(N3CCNCC3)cccc21` was 1 nM. In assay [1], `O=S(=O)(c1ccccc1Cl)n1ccc2c(N3CCNCC3)c(Cl)ccc21` gave a Ki of 1 nM. In assay [1], `O=S(=O)(c1ccccc1Cl)n1ccc2c(N3CCNCC3)cccc21` had a Ki of 0.398 nM.

As to `O=S(=O)(c1cccc(Cl)c1)n1ccc2c(N3CCNCC3)ccc(Cl)c21`, the Ki in assay [1] was 0.316 nM. On the same count and under the same terms, the same measure for `Cc1cn(S(=O)(=O)c2cccc(Cl)c2)c2cccc(N3CCNCC3)c12`: 0.631 nM; for `N#Cc1ccc2c(ccn2S(=O)(=O)c2cccc(Cl)c2)c1N1CCNCC1`: 5.01 nM. The same measure, in the same setting: the same measure for `O=S(=O)(c1ccc(Cl)cc1)n1ccc2c(N3CCNCC3)c(Cl)ccc21`: 6.31 nM. On the same count and under the same terms, the same measure for `O=S(=O)(c1cccc(Cl)c1)c1c[nH]c2c(N3CCNCC3)cccc12`: 0.316 nM; for `O=S(=O)(c1ccccc1)c1c[nH]c2c(N3CCNCC3)nccc12`: 25.1 nM. The molecule `O=S(=O)(c1cccc(Cl)c1)n1cc(Cl)c2c(N3CCNCC3)cccc21` gave a Ki in assay [1] of 0.316 nM. On to `O=S(=O)(c1ccccc1)n1ccc2c(N3CCNCC3)c(Cl)ccc21`, for which, in assay [1], the affinity, expressed as Ki, was 1.58 nM. Same read-out and setting: the same measure for `O=S(=O)(c1ccc(Cl)cc1)n1ccc2c(N3CCNCC3)cccc21`: 2 nM; for `O=S(=O)(c1cccc(Cl)c1)n1ccc2c(N3CCNCC3)cccc21`: 0.251 nM. Consider `COc1ccc(NS(=O)(=O)c2sc3ccc(Cl)cc3c2C)cc1N1CCNCC1`, for which, in assay [2], the ED50 (in general, the dose at which the effect has come halfway, by size or by number of responders) is 11 mg/kg. In turn, `O=S(=O)(c1cccc(Cl)c1)n1ccc2c(N3CCNCC3)c(Cl)ccc21` gave an ED50 in assay [3] of 3 mg/kg. The inhibition constant (Ki) is 2.51 nM in assay [1], 12.6 nM in assay [5] and 7.94 nM in assay [6]. In addition, the pKb (as a rule, the Kb on a negative log10 scale, so that one unit is a factor of ten) in assay [4] is 7.2. As to `O=S(=O)(c1ccccc1)c1csc2c(N3CCNCC3)cccc12`, in assay [1], the Ki is 0.501 nM. Still for that read-out and setting: the value for `O=S(=O)(c1ccccc1)c1c[nH]c2c(N3CCNCC3)ccnc12` was 7.94 nM. `Cn1cc(S(=O)(=O)c2cccc(Cl)c2)c2cccc(N3CCNCC3)c21`: the ED50 in assay [3] was 5 mg/kg. Moreover, in assay [1], the inhibition constant (Ki) is 2.51 nM. With `Cc1c(S(=O)(=O)n2ccc3c(N4CCNCC4)cccc32)sc2ccc(Cl)cc12`, the Ki in assay [1] was 3.16 nM. Still for that read-out and setting: the same measure for `Cc1cc2c(N3CCNCC3)cccc2n1S(=O)(=O)c1cccc(Cl)c1`: 0.398 nM; for `O=S(=O)(c1cccc2ccccc12)n1ccc2c(N3CCNCC3)c(Cl)ccc21`: 7.94 nM.
